Columns and labels:
[1] = target: Serine/threonine-protein kinase B-raf (Homo sapiens, UniProt P15056, V600E); assay: Inhibition of recombinant human B-RAF V600E mutant using Ser/Thr3 as substrate after 1 hr by FRET-based Z'-Lyte assay
[2] = target: Serine/threonine-protein kinase B-raf (Homo sapiens, UniProt P15056); assay: Inhibition of wild type GST-tagged recombinant human full-length B-RAF expressed in baculovirus expression system using Ser/Thr3 as substrate after 1 hr by FRET-based Z'-Lyte assay
Method in brief: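 Z'-Lyte FRET assay with Ser/Thr3 peptide in kinase buffer; the final reaction held 0.002 ng B-Raf for wild type. Incubated 1 h at room temperature, then 1 h development to cleave nonphosphorylated peptide, then stop reagent. Means of 3 independent experiments.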

[3] = target: T1, Mitogen-activated protein kinase kinase kinase 20 (Homo sapiens, UniProt Q9NYL2); assay: Inhibition of N-terminal GST-tagged recombinant human full-length ZAK expressed in baculovirus infected Sf9 insect cells using MBP as substrate after 30 mins by ADP-Glo assay
Method in brief: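 ZAK activity by ADP-Glo luminescence with MBP as substrate, ATP and serially diluted compound. Reaction started by adding ATP and run 30 min at room temperature. ADP-Glo reagent was added to stop it (40 min), then detection reagent for 30 min before reading luminescence. Curves fitted; each experiment repeated at least 3 times.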

[4] = target: T1, Mitogen-activated protein kinase kinase kinase 20

Chain of Serine/threonine-protein kinase B-raf (Homo sapiens, UniProt P15056) (P15056 whole entry): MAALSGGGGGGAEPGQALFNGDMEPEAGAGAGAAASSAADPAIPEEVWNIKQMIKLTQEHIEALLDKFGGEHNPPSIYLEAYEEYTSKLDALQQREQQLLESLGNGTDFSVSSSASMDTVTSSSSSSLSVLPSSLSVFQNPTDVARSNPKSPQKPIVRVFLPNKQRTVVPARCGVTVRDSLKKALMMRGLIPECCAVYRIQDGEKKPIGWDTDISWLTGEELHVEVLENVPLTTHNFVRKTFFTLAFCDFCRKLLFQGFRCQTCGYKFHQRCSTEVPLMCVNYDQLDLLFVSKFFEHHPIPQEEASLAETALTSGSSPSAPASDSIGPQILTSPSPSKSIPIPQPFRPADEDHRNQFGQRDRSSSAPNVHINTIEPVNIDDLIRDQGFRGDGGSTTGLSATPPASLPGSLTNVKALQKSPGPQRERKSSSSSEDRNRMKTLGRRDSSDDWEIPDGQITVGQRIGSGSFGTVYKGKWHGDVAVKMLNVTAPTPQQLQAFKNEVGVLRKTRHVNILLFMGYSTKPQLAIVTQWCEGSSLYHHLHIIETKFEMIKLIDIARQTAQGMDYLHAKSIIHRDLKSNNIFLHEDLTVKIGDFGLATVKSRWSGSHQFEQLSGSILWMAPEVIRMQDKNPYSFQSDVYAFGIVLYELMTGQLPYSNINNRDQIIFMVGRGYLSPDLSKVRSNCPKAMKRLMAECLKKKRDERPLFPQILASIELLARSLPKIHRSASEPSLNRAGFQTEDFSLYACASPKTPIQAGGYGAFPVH
Chain of Serine/threonine-protein kinase B-raf (Homo sapiens, UniProt P15056, V600E) (P15056 2-766 V600E limits assumed): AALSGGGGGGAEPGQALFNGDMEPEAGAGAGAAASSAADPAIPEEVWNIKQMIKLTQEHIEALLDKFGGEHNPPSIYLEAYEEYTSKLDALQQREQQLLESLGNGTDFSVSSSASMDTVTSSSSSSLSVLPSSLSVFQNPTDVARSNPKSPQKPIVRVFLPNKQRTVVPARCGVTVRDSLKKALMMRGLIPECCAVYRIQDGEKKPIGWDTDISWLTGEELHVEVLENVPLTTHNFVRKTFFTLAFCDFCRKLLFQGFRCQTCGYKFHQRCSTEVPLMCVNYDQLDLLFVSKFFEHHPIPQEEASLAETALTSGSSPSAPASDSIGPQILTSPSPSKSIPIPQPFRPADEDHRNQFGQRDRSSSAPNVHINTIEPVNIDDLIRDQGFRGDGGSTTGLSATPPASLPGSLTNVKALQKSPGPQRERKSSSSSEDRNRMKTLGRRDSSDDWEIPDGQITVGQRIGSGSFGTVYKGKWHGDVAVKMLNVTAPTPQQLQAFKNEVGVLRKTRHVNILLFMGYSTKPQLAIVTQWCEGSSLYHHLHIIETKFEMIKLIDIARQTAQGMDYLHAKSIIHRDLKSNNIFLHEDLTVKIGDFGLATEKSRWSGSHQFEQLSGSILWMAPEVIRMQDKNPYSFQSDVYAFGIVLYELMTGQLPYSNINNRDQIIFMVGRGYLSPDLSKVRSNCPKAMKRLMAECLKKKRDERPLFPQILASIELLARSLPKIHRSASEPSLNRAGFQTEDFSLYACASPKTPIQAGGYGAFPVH
T1 sequence (Q9NYL2 whole entry): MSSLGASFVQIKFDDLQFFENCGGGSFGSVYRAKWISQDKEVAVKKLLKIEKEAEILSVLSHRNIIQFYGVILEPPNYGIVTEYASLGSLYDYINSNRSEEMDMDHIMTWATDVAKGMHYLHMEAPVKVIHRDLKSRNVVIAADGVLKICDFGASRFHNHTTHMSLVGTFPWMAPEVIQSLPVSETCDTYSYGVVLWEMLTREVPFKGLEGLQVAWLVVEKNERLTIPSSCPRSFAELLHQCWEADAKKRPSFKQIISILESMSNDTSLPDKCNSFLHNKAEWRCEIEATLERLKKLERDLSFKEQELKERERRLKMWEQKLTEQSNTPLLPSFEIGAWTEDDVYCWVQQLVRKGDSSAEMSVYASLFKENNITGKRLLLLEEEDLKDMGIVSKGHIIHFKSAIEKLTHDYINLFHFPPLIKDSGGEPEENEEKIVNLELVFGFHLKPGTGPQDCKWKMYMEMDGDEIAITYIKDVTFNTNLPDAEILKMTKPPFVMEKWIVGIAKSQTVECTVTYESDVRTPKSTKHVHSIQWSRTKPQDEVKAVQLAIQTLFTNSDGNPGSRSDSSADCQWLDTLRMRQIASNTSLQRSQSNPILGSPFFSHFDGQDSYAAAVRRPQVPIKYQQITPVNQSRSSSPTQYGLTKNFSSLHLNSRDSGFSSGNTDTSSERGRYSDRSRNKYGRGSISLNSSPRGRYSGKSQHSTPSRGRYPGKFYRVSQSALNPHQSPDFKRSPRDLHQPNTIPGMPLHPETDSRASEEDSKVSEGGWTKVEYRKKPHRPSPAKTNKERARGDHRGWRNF

IC50 [1] | IC50 [2] | IC50 [3] | IC50 [4] | SMILES
902 nM | > 6000 nM | 4.2 nM | – | COc1n[nH]c2ncc(C#Cc3c(F)ccc(NS(=O)(=O)c4cccc(Cl)c4)c3F)cc12
– | – | 31.4 nM | 23 nM | CCCS(=O)(=O)Nc1ccc(F)c(C(=O)c2c[nH]c3ncc(-c4ccc(Cl)cc4)cc23)c1F [VEMURAFENIB]
> 10000 nM | > 2000 nM | 9.6 nM | – | COc1n[nH]c2ncc(C#Cc3c(F)ccc(NS(=O)(=O)c4cccc(Cl)c4Cl)c3F)cc12
> 10000 nM | > 10000 nM | 12.1 nM | – | COc1n[nH]c2ncc(C#Cc3c(F)ccc(NS(=O)(=O)c4cccc(C)c4)c3F)cc12

From ChEMBL document CHEMBL4052661, “Structure Based Design of N-(3-((1H-Pyrazolo[3,4-b]pyridin-5-yl)ethynyl)benzenesulfonamides as Selective Leucine-Zipper and Sterile-α Motif Kinase (ZAK) Inhibitors” (J Med Chem, 2017)
